Laboratory results from ChEMBL document CHEMBL1926584, “Pterocarpanquinones, aza-pterocarpanquinone and derivatives: synthesis, antineoplasic activity on human malignant cell lines and antileishmanial activity on Leishmania amazonensis” (Bioorg Med Chem, 2011).

Columns and labels:
HL-60 = test: Antineoplastic activity against human HL60 cells after 72 hrs by MTT assay; assay type: functional, cell-based; settings: HL-60, 72 h
In short: (§1)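 Tumour lines kept in RPMI 1640 with 10% FBS, 2 mM glutamine, penicillin/streptomycin, 37 °C, 5% CO2. Seeded at 10^5 cells/mL (adherent) or 3×10^5 cells/mL (leukemia). Compounds 0.1–25 µg/mL in DMSO 1%, 72 h. Vehicle controls got equal DMSO. MTT 0.5 mg/mL for 3 h, formazan dissolved in DMSO, absorbance at 595 nm. Doxorubicin 0.01–5 µg/mL as positive control.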

K562 = test: Antineoplastic activity against human K562 cells after 72 hrs by MTT assay; assay type: functional, cell-based; settings: K562, 72 h; in short: as §1
HCT-8 = test: Antineoplastic activity against human HCT8 cells after 72 hrs by MTT assay; assay type: functional, cell-based; settings: HCT-8, 72 h; in short: as §1
SF-295 = test: Antineoplastic activity against human SF295 cells after 72 hrs by MTT assay; assay type: functional, cell-based; settings: SF-295, 72 h; in short: as §1
MDA-MB-435 [1] = test: Antineoplastic activity against human MDA-MB-435 cells after 72 hrs by MTT assay; assay type: functional, cell-based; settings: MDA-MB-435, 72 h; in short: as §1
PBMC [2] = test: Cytotoxicity against PHA activated human PBMC cells after 72 hrs by MTT assay; assay type: cell-based
In short: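 PBMC isolated from heparinized blood of healthy non-smoking donors (drug-free ≥15 days) by Ficoll-Hypaque density-gradient centrifugation. Plated at 3×10^5 cells/mL in RPMI 1640 with 20% FBS, glutamine and antibiotics, 37 °C, 5% CO2. Phytohemagglutinin (3%) added at start. After 24 h, compounds 0.1–25 µg/mL in DMSO 1% added for 72 h. MTT read-out at 595 nm.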

PBMC [3] = test: Selectivity index, ratio of IC50 for PHA activated human PBMC cells to IC50 for human HL60 cells; assay type: functional
PBMC [4] = test: Selectivity index, ratio of IC50 for PHA activated human PBMC cells to IC50 for human HCT8 cells; assay type: functional
PBMC [5] = test: Selectivity index, ratio of IC50 for PHA activated human PBMC cells to IC50 for human SF295 cells; assay type: functional
PBMC [6] = test: Selectivity index, ratio of IC50 for PHA activated human PBMC cells to IC50 for human MDA-MB-435 cells; assay type: functional
Leishmania amazonensis [7] = test: Antileishmanial activity against Leishmania amazonensis promastigotes after 72 hrs by MTT assay; assay type: functional, organism-based
In short: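 Promastigotes grown at 26 °C in Schneider's medium with 10% FBS. Inoculum 1.0×10^6/ml, compounds 0–20 µM, 72 h at 26 °C. MTT (5 mg/mL solution) added for 2 h, then DMSO, OD at 570 nm. Pentamidine isethionate as reference. Experiments repeated at least three times; IC50 derived by software fitting.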

Leishmania amazonensis [8] = test: Antileishmanial activity against Leishmania amazonensis amastigotes infected in BALB/c mouse peritoneal macrophages after 72 hrs by microscopy; assay type: functional, organism-based
In short: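 Resident BALB/c peritoneal macrophages in RPMI, 2×10^6/mL, 1 h at 37 °C, 5% CO2. Infected with stationary-phase promastigotes at 3:1 parasite/macrophage for 3 h, then washed with PBS. Compounds 0–20 µM in duplicate for 72 h. Hematological stain and light microscopy, amastigotes counted in ≥100 macrophages. Pentamidine reference. Repeated at least three times.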

J774 = test: Cytotoxicity against mouse J774 cells after 72 hrs by MTT assay; assay type: cell-based; settings: J774, 72 h
In short: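 J774 murine macrophages (2×10^6 in 200 µL) incubated with a range of compound concentrations for 72 h at 37 °C/5% CO2. Viability by MTT. Pentamidine isethionate as reference. Experiments repeated at least three times.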

PBMC [9] = test: Selectivity index, ratio of IC50 for PHA activated human PBMC cells to IC50 for human K562 cells; assay type: functional
MDA-MB-435 [10] = test: Ratio of doxorubicin IC50 to compound IC50 for human MDA-MB-435 cells; assay type: functional

| SMILES | IC50 (HL-60) | IC50 (K562) | IC50 (HCT-8) | IC50 (SF-295) | IC50 (MDA-MB-435 [1]) | IC50 (PBMC [2]) | Ratio IC50 (PBMC [3]) | Ratio IC50 (PBMC [4]) | Ratio IC50 (PBMC [5]) | Ratio IC50 (PBMC [6]) | IC50 (Leishmania amazonensis [7]) | IC50 (Leishmania amazonensis [8]) | IC50 (J774) | Ratio IC50 (PBMC [9]) | Ratio IC50 (MDA-MB-435 [10]) |
| --- | --- | --- | --- | --- | --- | --- | --- | --- | --- | --- | --- | --- | --- | --- | --- |
| c1ccc2c(c1)O[C@@H]1c3ccccc3OC[C@H]21 | > 112 µM | > 112 µM | > 112 µM | > 112 µM | > 112 µM |  |  |  |  |  |  |  |  |  |  |
| c1ccc2c(c1)CC[C@@H]1c3ccccc3O[C@H]21 | > 112 µM | > 112 µM | > 112 µM | > 112 µM | > 112 µM |  |  |  |  |  |  |  |  |  |  |
| Cc1ccc(S(=O)(=O)N2c3ccccc3[C@H]3COc4ccccc4[C@H]32)cc1 | 6.1 µM | 6.4 µM | 9 µM | 31.5 µM | 5 µM |  |  |  |  |  |  |  |  |  |  |
| Cc1ccc(S(=O)(=O)N2c3ccccc3[C@H]3CCc4ccccc4[C@H]32)cc1 | 1 µM | 1.9 µM | 3 µM | > 62.5 µM | 0.5 µM | 7.2 µM | 7.2 | 2.4 | 0.11 | 14.4 | 4.85 µM | 2.15 µM | 23 µM |  |  |
| O=C1C2=C(OCC=C2)C(=O)c2ccccc21 | 0.5 µM |  | 2.8 µM | 2.3 µM | 1.8 µM | < 1.4 µM | 2.8 | 0.5 | 0.6 | 0.78 |  |  |  |  |  |
| COc1ccc2c(c1)O[C@@H]1C3=C(OC[C@H]21)C(=O)c1ccccc1C3=O (racemic) | 3.5 µM | 3.3 µM | 10.4 µM | 17.7 µM | 11.4 µM | 7.8 µM | 2.22 | 0.75 | 0.44 | 0.68 | 2.85 µM | > 20 µM | 49.5 µM | 9.4 |  |
| COC(=O)c1ccc2c(c1)[C@H]1COC3=C(C(=O)c4ccccc4C3=O)[C@H]1O2 (racemic) | 4.1 µM | 8 µM | > 13 µM | > 13 µM | > 13 µM |  |  |  |  |  | 2.8 µM | 0.5 µM | 22.5 µM |  |  |
| COc1cc(C=O)cc2c1O[C@@H]1C3=C(OC[C@H]21)C(=O)c1ccccc1C3=O (racemic) | 3 µM | 13.5 µM | 6 µM | 7.4 µM | 10.7 µM | 6 µM | 2 | 1 | 0.8 | 0.56 | 1.27 µM | 1.25 µM | 18 µM |  |  |
| COc1c2c(c(OC)c3ccccc13)[C@H]1Oc3ccccc3[C@H]1CO2 (racemic) | 17.4 µM | 13.5 µM | 21.2 µM | 22.4 µM | 30.8 µM |  |  |  |  |  |  |  |  |  |  |
| Cc1ccc(S(=O)(=O)N2c3ccccc3[C@H]3COC4=C(C(=O)c5ccccc5C4=O)[C@H]32)cc1 (racemic) | 7.4 µM | 5.5 µM | 0.6 µM | 3.9 µM | 0.4 µM | 23 µM | 3.12 | 38.5 | 5.92 | 57.7 | 15 µM | > 20 µM | > 100 µM | 4.33 | 2 |
| COc1c2c(c(OC)c3ccccc13)[C@@H]1[C@H](CO2)c2ccccc2N1S(=O)(=O)c1ccc(C)cc1 (racemic) | > 51 µM | 46.7 µM | > 51 µM | > 51 µM | > 51 µM |  |  |  |  |  |  |  |  |  |  |
| O=C1C2=C(C(=O)c3ccccc31)[C@H]1Oc3ccc([N+](=O)[O-])cc3[C@H]1CO2 (racemic) | 6.3 µM |  | 8.3 µM | 8.9 µM | 17.4 µM | 8.6 µM | 1.36 | 1.06 | 0.96 | 0.49 | 1.07 µM | 1.85 µM | 12.1 µM |  |  |
| O=C1C2=C(C(=O)c3ccccc31)[C@H]1Oc3ccccc3[C@H]1CO2 (racemic) [PTEROCARPANQUINONE] | 1.3 µM |  | 2.6 µM | 3.6 µM | 2.3 µM | > 20 µM | 15.4 | 7.7 | 5.5 | 8.7 | 1.73 µM | 1.45 µM | 18.5 µM | 12 | 0.42 |
| COc1cccc2c1C(=O)c1c(O)c3c(c(O)c1C2=O)C[C@@](O)(C(=O)CO)C[C@@H]3O[C@H]1C[C@H](N)[C@H](O)[C@H](C)O1 [DOXORUBICIN] | 0.04 µM | 1.67 µM |  |  |  |  |  |  |  |  |  |  |  |  |  |
| N=C(N)c1ccc(OCCCCCOc2ccc(C(=N)N)cc2)cc1 [PENTAMIDINE] |  |  |  |  |  |  |  |  |  |  | 2.2 µM | 1.5 µM | 70 µM |  |  |
